Assay results taken from ChEMBL document CHEMBL1123462, “Indolo[2,1-c][1,4]benzodiazepines: a new class of antiallergic agents” (J Med Chem, 1986).

Assays:
[1] = test system: Cavia porcellus; assay: Compound was tested for the inhibition of guinea pig active lung anaphylaxis (ALA) at 1 mg/kg iv; format: functional
Summary of the method: (§1)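 Guinea pigs were sensitized with egg albumin 1 mg sc plus Bordetella pertussis vaccine adjuvant. Two weeks later: pentobarbital 65 mg/kg ip, then trachea, jugular vein and carotid cannulated. Drug given iv before an iv egg albumin challenge (0.5 mg/kg). Airway resistance (bronchoconstriction) and arterial pressure monitored. %inhibition given as mean ± SE; ED50 iv with 95% confidence limits.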

[2] = test system: Rattus norvegicus; assay: Compound was tested for the inhibition of rat passive cutaneous anaphylaxis (PCA) administered intraperitoneally; format: functional; settings: ip
Summary of the method: (§2)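 Male Sprague-Dawley rats were given 0.05 mL of high-titer IgE rat anti-ovalbumin antiserum intradermally. 24 h later: iv ovalbumin plus Evans Blue in saline, with simultaneous intradermal serotonin and histamine. Drug given ip 1 h before antigen. At 30 min, skin was reflected and wheal size and colour scored against a chart. %inhibition = (1 − mean treated/mean control score)×100. Dunnett's test, p ≤ 0.05.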

[3] = test system: Rattus norvegicus; assay: Compound was tested […] for the inhibition of serotonin release in rat peritoneal cell; format: functional
[4] = test system: Rattus norvegicus; assay: Compound was tested for percent inhibition, at 0.37 mg/kg administered intraperitoneally against histamine; format: functional; settings: ip, route intraperitoneal; summary of the method: as §2
[5] = test system: Rattus norvegicus; assay: Compound was tested for percent inhibition, at 0.37 mg/kg administered intraperitoneally against serotonin by Dunnett's test; format: functional; settings: ip, route intraperitoneal; summary of the method: as §2
[6] = test system: Rattus norvegicus; assay: Compound was tested for percent inhibition, at 3.3 mg/kg administered intraperitoneally against histamine by Dunnett's test; format: functional; settings: ip, route intraperitoneal; summary of the method: as §2
[7] = test system: Rattus norvegicus; assay: Compound was tested for percent inhibition, at 3.3 mg/kg administered intraperitoneally against rat passive cutaneous anaphylaxis by Dunnett's test; format: functional; settings: ip, route intraperitoneal; summary of the method: as §2
[8] = test system: Rattus norvegicus; assay: Compound was tested for percent inhibition, at 3.3 mg/kg administered intraperitoneally against serotonin by Dunnett's test; format: functional; settings: ip, route intraperitoneal; summary of the method: as §2
[9] = test system: Rattus norvegicus; assay: Compound was tested for the inhibition of rat passive cutaneous anaphylaxis (PCA) at 0.37 mg/kg dose ip (1h pretreatment); format: functional; settings: route intraperitoneal; summary of the method: as §2
[10] = test system: Rattus norvegicus; assay: Compound was tested for the inhibition of rat passive cutaneous anaphylaxis (PCA) at 10 mg/kg dose ip (1h pretreatment); format: functional; settings: route intraperitoneal
[11] = test system: Cavia porcellus; assay: Compound was tested for the inhibition of guinea pig active lung anaphylaxis (ALA) administered intravenously; format: functional; settings: iv; summary of the method: as §1
[12] = test system: Rattus norvegicus; assay: Compound was tested for percent inhibition, at 0.12 mg/kg administered intraperitoneally against histamine; format: functional; settings: ip, read-out: Inhibition, route intraperitoneal; summary of the method: as §2
[13] = test system: Rattus norvegicus; assay: Compound was tested for percent inhibition, at 0.12 mg/kg administered intraperitoneally against rat passive cutaneous anaphylaxis by Dunnett's test; format: functional; settings: ip, read-out: Inhibition, route intraperitoneal; summary of the method: as §2
[14] = test system: Rattus norvegicus; assay: Compound was tested for percent inhibition, at 0.12 mg/kg administered intraperitoneally against serotonin by Dunnett's test; format: functional; settings: ip, read-out: Inhibition, route intraperitoneal; summary of the method: as §2
[15] = test system: Rattus norvegicus; assay: Compound was tested for percent inhibition, at 0.37 mg/kg administered intraperitoneally against histamine by Dunnett's test; format: functional; settings: ip, route intraperitoneal; summary of the method: as §2
[16] = test system: Cavia porcellus; assay: Compound was tested for the inhibition of guinea pig active lung anaphylaxis (ALA) at 100 mg/kg iv; format: functional; summary of the method: as §1
[17] = test system: Rattus norvegicus; assay: Compound was tested for the inhibition of rat passive cutaneous anaphylaxis (PCA) at 10 mg/kg dose iv (5 min pretreatment); format: functional
Summary of the method: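 Rat skin IgE/ovalbumin PCA with simultaneous intradermal histamine and serotonin wheals. Drug given iv 5 min before the iv ovalbumin/Evans Blue challenge. Read 30 min later by wheal size and colour score. %inhibition = (1 − mean treated/mean control score)×100. Dunnett's test, p ≤ 0.05.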

[18] = test system: Rattus norvegicus; assay: Compound was tested for percent inhibition, at 1 mg/kg administered intravenously against histamine; settings: iv, read-out: Inhibition
[19] = test system: Rattus norvegicus; assay: Compound was tested for percent inhibition, at 10 mg/kg administered intravenously against histamine by Dunnett's test; settings: iv
[20] = test system: Rattus norvegicus; assay: Compound was tested for percent inhibition, at 10 mg/kg administered intravenously against serotonin by Dunnett's test; settings: iv
[21] = test system: Rattus norvegicus; assay: Compound was tested for percent inhibition, at 1 mg/kg administered intravenously against rat passive cutaneous anaphylaxis by Dunnett''s test; settings: iv, read-out: Inhibition
[22] = test system: Cavia porcellus; assay: Compound was tested for the inhibition of guinea pig active lung anaphylaxis (ALA) at 0.001 mg/kg iv; format: functional; summary of the method: as §1
[23] = test system: Cavia porcellus; assay: Inhibition of guinea pig ALA at a dose of 1 mg/kg 1 hr after postdosing intraperitoneally; format: functional; settings: ip, route intraperitoneal
Summary of the method: (§3)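 Guinea pigs were sensitized with egg albumin 1 mg sc plus pertussis vaccine adjuvant. Two weeks later they were anesthetized (pentobarbital 65 mg/kg ip) and cannulated. Drug was given ip or orally at 1 mg/kg. Challenge with egg albumin 0.5 mg/kg iv at 1, 7, 8 or 24 h post-dose, with bronchoconstriction measured. %inhibition given as mean ± SD.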

[24] = test system: Cavia porcellus; assay: Inhibition of guinea pig ALA at a dose of 1 mg/kg 1 hr after postdosing orally; format: functional; settings: route oral; summary of the method: as §3
[25] = test system: Cavia porcellus; assay: Inhibition of guinea pig ALA at a dose of 1 mg/kg 24 hr after postdosing intraperitoneally; format: functional; settings: ip, route intraperitoneal; summary of the method: as §3
[26] = test system: Cavia porcellus; assay: Inhibition of guinea pig ALA at a dose of 1 mg/kg 24 hr after postdosing orally; format: functional; settings: route oral; summary of the method: as §3
[27] = test system: Cavia porcellus; assay: Inhibition of guinea pig ALA at a dose of 1 mg/kg 7 hr after postdosing intraperitoneally; format: functional; settings: ip, route intraperitoneal; summary of the method: as §3
[28] = test system: Cavia porcellus; assay: Inhibition of guinea pig ALA at a dose of 1 mg/kg 8 hr after postdosing orally; format: functional; settings: route oral; summary of the method: as §3
[29] = organism: Cavia porcellus; assay: Compound was tested for the inhibition of guinea pig active lung anaphylaxis (ALA) Percent inhibition; format: functional; summary of the method: as §1
[30] = test system: Cavia porcellus; assay: Compound was tested for the inhibition of guinea pig active lung anaphylaxis (ALA) Dose administered intravenously; format: functional; summary of the method: as §1
[31] = test system: Cavia porcellus; assay: Percent inhibition at a dose of 1 mg/kg at given time postdosing intraperitoneally 7 h; format: functional; settings: ip, route intraperitoneal; summary of the method: as §3
[32] = test system: Cavia porcellus; assay: Percent inhibition at a dose of 1 mg/kg at given time postdosing orally 1 h; format: functional; settings: route oral; summary of the method: as §3
[33] = test system: Cavia porcellus; assay: Percent inhibition at a dose of 1 mg/kg at given time postdosing orally 8 h; format: functional; settings: route oral; summary of the method: as §3
[34] = test system: Cavia porcellus; assay: Percent inhibition at a dose of 1 mg/kg at given time postdosing orally 24 h; format: functional; settings: route oral; summary of the method: as §3
[35] = test system: Cavia porcellus; assay: Percent inhibition at a dose of 1 mg/kg at given time postdosing intraperitoneally 1 h; format: functional; settings: ip, route intraperitoneal; summary of the method: as §3
[36] = test system: Cavia porcellus; assay: Percent inhibition at a dose of 1 mg/kg at given time postdosing intraperitoneally 24 h; format: functional; settings: ip, route intraperitoneal; summary of the method: as §3
[37] = test system: Rattus norvegicus; assay: Compound was tested for the inhibition of rat passive cutaneous anaphylaxis (PCA) Dose administered intraperitoneally; format: functional; summary of the method: as §2
[38] = test system: Rattus norvegicus; assay: Compound was tested for percent inhibition, at 1.1 mg/kg administered intraperitoneally against histamine; format: functional; settings: ip, route intraperitoneal; summary of the method: as §2
[39] = test system: Rattus norvegicus; assay: Compound was tested for percent inhibition, at 1.1 mg/kg administered intraperitoneally against serotonin by Dunnett's test; format: functional; settings: ip, route intraperitoneal; summary of the method: as §2
[40] = organism: Rattus norvegicus; assay: Compound was tested for the inhibition of rat passive cutaneous anaphylaxis (PCA) Percent inhibition; format: functional; summary of the method: as §2
[41] = test system: Rattus norvegicus; assay: Compound was tested […] for the inhibition of serotonin release in rat peritoneal cell

`c1ccc2c(c1)Cn1c(cc3ccccc31)C(N1CCNCC1)=N2` gave an inhibition in vivo at 1 mg/kg [1] of 82%, an ED50 [2] of 0.43 mg/kg and an IC50 [3] of 7.38 µM. The inhibition in vivo at 0.37 mg/kg [4] was 14.2%, the inhibition in vivo at 0.37 mg/kg [5] was 44.5% and the inhibition in vivo at 3.3 mg/kg [6] was 55.7%. The inhibition in vivo at 3.3 mg/kg [7] was 92.7%, the inhibition in vivo at 3.3 mg/kg [8] was 65.8% and the inhibition in vivo at 0.37 mg/kg [9] was 52%.
Work on `c1ccc2c(c1)Cn1c(cc3ccccc31)C(N1CCOCC1)=N2` yielded an inhibition in vivo at 10 mg/kg [10] of 0.4%.
With `OCCCN1CCN(C2=Nc3ccccc3Cn3c2cc2ccccc23)CC1` the inhibition in vivo at 1 mg/kg [1] was 64%, the ED50 [11] was 0.69 mg/kg and the ED50 [2] was 0.08 mg/kg. It also gave an IC50 [3] of 15.2 µM, an inhibition in vivo at 0.12 mg/kg [12] of 6.8% and an inhibition in vivo at 0.12 mg/kg [13] of 58.8%. The inhibition in vivo at 0.12 mg/kg [14] was 24.9%, the inhibition in vivo at 0.37 mg/kg [15] was 53% and the inhibition in vivo at 0.37 mg/kg [5] was 53.2%. For the same compound, the inhibition in vivo at 0.37 mg/kg [9] was 92.9%.
With `O=C([O-])c1cc(=O)c2c(OCC(O)COc3cccc4oc(C(=O)[O-])cc(=O)c34)cccc2o1.[Na+].[Na+]` [CROMOLYN SODIUM] the inhibition in vivo at 100 mg/kg [16] was 25%, the ED50 [2] was 2.55 mg/kg and the IC50 [3] was 256 µM. The inhibition in vivo at 10 mg/kg [17] was 97%, the inhibition in vivo at 1 mg/kg [18] was 0% and the inhibition in vivo at 10 mg/kg [19] was 8.5%. The inhibition in vivo at 10 mg/kg [20] was 21.4% and the inhibition in vivo at 1 mg/kg [21] was 37%.
For `CN1CCC(=C2c3ccccc3CC(=O)c3sccc32)CC1` [KETOTIFEN], the inhibition in vivo at 0.001 mg/kg [22] was 57%, the ED50 [11] was 0.002 mg/kg and the inhibition in vivo at 1 mg/kg [23] was 82%. For the same compound, the inhibition in vivo at 1 mg/kg [24] was 68%, the inhibition in vivo at 1 mg/kg [25] was 6.5% and the inhibition in vivo at 1 mg/kg [26] was 37%. The inhibition in vivo at 1 mg/kg [27] was 68%, the inhibition in vivo at 1 mg/kg [28] was 73% and the ED50 [2] was 0.32 mg/kg. It also gave an IC50 [3] of 22.9 µM, an inhibition in vivo at 0.37 mg/kg [4] of 64.6% and an inhibition in vivo at 0.37 mg/kg [5] of 14.8%. The inhibition in vivo at 3.3 mg/kg [6] was 62.5%, the inhibition in vivo at 3.3 mg/kg [7] was 92.4% and the inhibition in vivo at 3.3 mg/kg [8] was 35.3%. For the same compound, the inhibition in vivo at 0.37 mg/kg [9] was 63.3%.
`O=c1[nH]c2ccccc2n1CCCN1CCN(C(c2ccccc2)c2ccccc2)CC1` [OXATOMIDE] was tested, and the Inhibition [29] was 43%, the Dose [30] was 1 mg/kg and the inhibition in vivo at 1 mg/kg [31] was 54%. For the same compound, the inhibition in vivo at 1 mg/kg [32] was -5%, the inhibition in vivo at 1 mg/kg [33] was 45% and the inhibition in vivo at 1 mg/kg [34] was 25%. For the same compound, the inhibition in vivo at 1 mg/kg [35] was 16%, the inhibition in vivo at 1 mg/kg [36] was 10.6% and the Dose [37] was 1.1 mg/kg. For the same compound, the ED50 [2] was 1.2 mg/kg, the inhibition in vivo at 1.1 mg/kg [38] was 38% and the inhibition in vivo at 1.1 mg/kg [39] was 35.1%. For the same compound, the inhibition in vivo at 3.3 mg/kg [6] was 49.3%, the inhibition in vivo at 3.3 mg/kg [7] was 100% and the inhibition in vivo at 3.3 mg/kg [8] was 46.5%. For the same compound, the Inhibition [40] was 69.1% and the IC50 [41] was 20.1 µM.
